Measurements of several laboratories.
Lines come from different studies, so protocols differ.
PFF0160c E182D: Dihydroorotate dehydrogenase (quinone), mitochondrial (PFF0160c, Plasmodium falciparum, UniProt Q08210, E182D)
SIGMAR1: Sigma non-opioid intracellular receptor 1 (SIGMAR1, Homo sapiens, UniProt Q99720)
Nectin-4: Nectin-4 (Homo sapiens, UniProt Q96NY8)

Cc1cccc(C(=O)N2CCN(Cc3cccc(NC(=O)c4cccs4)c3)CC2)c1
IC50 (PFF0160c E182D; enzyme activity, inhibitor, absorbance): 6610 nM

N[C@@H](C[C@]1(C(=O)O)C[C@H]2OC[C@@H](O)[C@@H](O)[C@H]2O1)C(=O)O
Ki (Glutamate receptor ionotropic, kainate 2 (Grik2, Rattus norvegicus, UniProt P42260, A518T); ligand displacement, radioligand): 61 nM

CN(C)CC[C@@H](c1ccc(Cl)cc1)c1ccccn1
Ki (SIGMAR1; ligand displacement, radioligand): 1990 nM

CCC(c1ccccc1)c1nn2c(-c3cccs3)nnc2s1 (centres unmarked)
IC50 (PFF0160c E182D; enzyme activity, inhibitor, absorbance): 171 nM

CC1CCN(CCCC(=O)c2ccc(F)cc2)CC1
Ki (SIGMAR1; ligand displacement, radioligand): 10.1 nM

CCc1nc2nc(C)cc(Nc3cc(C)cc(C)c3)n2n1
IC50 (PFF0160c E182D; enzyme activity, inhibitor, absorbance): 8560 nM

Cc1cccc(CN2CCN(C(c3ccccc3)c3ccc(Cl)cc3)CC2)c1 (centres unmarked)
Ki (SIGMAR1; ligand displacement, radioligand): 1250 nM

CCCC[C@@H]1NC(=O)[C@H](Cc2ccc(O)cc2)NC(=O)[C@@H]2CCCN2C(=O)[C@H](CC(=O)O)NC(=O)[C@H](C)NC(=O)[C@H](Cc2ccccc2)NC(=O)[C@@H]2CSCCC(=O)N3CN(CN(C3)C(=O)CCSC[C@@H](C(=O)N[C@@H](C)C(N)=O)NC1=O)C(=O)CCSC[C@H](NC(=O)[C@H](C)NC(C)=O)C(=O)N[C@@H]([C@@H](C)CC)C(=O)N[C@@H](CCC(=O)O)C(=O)N[C@@H](CCC(=O)O)C(=O)N[C@H](CCCCNC(=O)CCc1cn(CCOCCOCCOCCN(CCOCCOCCOCCC(=O)N[C@H]3CSCCC(=O)N4CN5CN(C4)C(=O)CCSC[C@H](NC(=O)[C@@H](CC(=O)O)NC(=O)[C@H](Cc4cccc6ccccc46)NC(=O)[C@@H]4CCCN4C3=O)C(=O)N[C@@H](CCSC)C(=O)N[C@@H](CCCCNC(=N)N)C(=O)N[C@@H](CC(=O)O)C(=O)N[C@@H](Cc3c[nH]c4ccccc34)C(=O)N[C@@H](CO)C(=O)N[C@@H]([C@@H](C)O)C(=O)N3CCC[C@H]3C(=O)N3C[C@H](O)C[C@H]3C(=O)N[C@@H](Cc3c[nH]c4ccccc34)C(=O)N[C@H](C(N)=O)CSCCC5=O)CCOCCOCCOCCn3cc(CCC(=O)NCCCC[C@H]4NC(=O)[C@H](CCC(=O)O)NC(=O)[C@H](CCC(=O)O)NC(=O)[C@H]([C@@H](C)CC)NC(=O)[C@@H](NC(=O)[C@H](C)NC(C)=O)CSCCC(=O)N5CN6CN(C5)C(=O)CCSC[C@H](NC(=O)[C@H](Cc5ccc(O)cc5)NC(=O)[C@H](CCC(N)=O)NC4=O)C(=O)N[C@@H](Cc4ccccc4)C(=O)N[C@@H](C)C(=O)N[C@@H](CC(=O)O)C(=O)N4CCC[C@H]4C(=O)N[C@@H](Cc4ccc(O)cc4)C(=O)N[C@@H](CCCC)C(=O)N[C@H](C(=O)N[C@@H](C)C(N)=O)CSCCC6=O)nn3)nn1)C(=O)N[C@@H](CCC(N)=O)C(=O)N[C@@H](Cc1ccc(O)cc1)C(=O)N2
Kd (Nectin-4; binding, SPR): 6.8 nM

O=C1C(c2ccccc2)=C(Nc2ccc([N+](=O)[O-])cc2)c2ccccc21
IC50 (Dihydroorotate dehydrogenase (quinone), mitochondrial (PFF0160c, Plasmodium falciparum, UniProt Q08210); enzyme activity, inhibitor, absorbance): 2150 nM

CCCC[C@@H]1NC(=O)[C@H](Cc2ccc(O)cc2)NC(=O)[C@@H]2CCCN2C(=O)[C@H](CC(=O)O)NC(=O)[C@H](C)NC(=O)[C@H](Cc2ccccc2)NC(=O)[C@@H]2CSCCC(=O)N3CN(CN(C3)C(=O)CCSC[C@@H](C(N)=O)NC1=O)C(=O)CCSCCC(=O)N[C@@H](CC(C)(C)C)C(=O)N1CCC[C@H]1C(=O)N[C@@H](CCC(=O)O)C(=O)N[C@H](CCCCNC(=O)CCc1cn(CCOCCOCCOCCOCCOCCC(=O)N[C@H]3CSCCC(=O)N4CN5CN(C4)C(=O)CCSC[C@H](NC(=O)[C@@H](CC(=O)O)NC(=O)[C@H](Cc4cccc6ccccc46)NC(=O)[C@@H]4CCCN4C3=O)C(=O)N[C@@H](CCSC)C(=O)N[C@@H](CCCCNC(=N)N)C(=O)N[C@@H](CC(=O)O)C(=O)N[C@@H](Cc3c[nH]c4ccccc34)C(=O)N[C@@H](CO)C(=O)N[C@@H]([C@@H](C)O)C(=O)N3CCC[C@H]3C(=O)N3C[C@H](O)C[C@H]3C(=O)N[C@@H](Cc3c[nH]c4ccccc34)C(=O)N[C@H](C(N)=O)CSCCC5=O)nn1)C(=O)N1CCC[C@H]1C(=O)N[C@@H](Cc1ccc(O)cc1)C(=O)N2
Kd (Nectin-4; binding, SPR): 1.4 nM

Cc1cc2c(s1)Nc1ccccc1N=C2N1CCN(C)CC1
Ki (SIGMAR1; ligand displacement, radioligand): > 10000 nM

CCCC[C@@H]1NC(=O)[C@H](Cc2ccc(O)cc2)NC(=O)[C@@H]2CCCN2C(=O)[C@H](CC(=O)O)NC(=O)[C@H](C)NC(=O)[C@H](Cc2ccccc2)NC(=O)[C@@H]2CSCCC(=O)N3CN(CN(C3)C(=O)CCSC[C@H](NC(C)=O)C(=O)N[C@@H](CC(C)(C)C)C(=O)N3CCC[C@H]3C(=O)N[C@@H](CCC(=O)O)C(=O)N[C@H](CCCCNC(=O)CCc3cn(CCOCCOCCOCCOCCOCCC(=O)N[C@H]4CSCCC(=O)N5CN6CN(C5)C(=O)CCSC[C@H](NC(=O)[C@@H](CC(=O)O)NC(=O)[C@H](Cc5cccc7ccccc57)NC(=O)[C@@H]5CCCN5C4=O)C(=O)N[C@@H](CCSC)C(=O)N[C@@H](CCCCNC(=N)N)C(=O)N[C@@H](CC(=O)O)C(=O)N[C@@H](Cc4c[nH]c5ccccc45)C(=O)N[C@@H](CO)C(=O)N[C@@H]([C@@H](C)O)C(=O)N4CCC[C@H]4C(=O)N4C[C@H](O)C[C@H]4C(=O)N[C@@H](Cc4c[nH]c5ccccc45)C(=O)N[C@H](C(N)=O)CSCCC6=O)nn3)C(=O)N3CCC[C@H]3C(=O)N[C@@H](Cc3ccc(O)cc3)C(=O)N2)C(=O)CCSC[C@@H](C(N)=O)NC1=O
Kd (Nectin-4; binding, SPR): 2 nM

O=C(c1ccc(F)cc1)C1CCN(C2Cc3ccccc3CC2O)CC1 (single isomer, unassigned; (-))
Ki (Vesicular acetylcholine transporter (SLC18A3, Homo sapiens, UniProt Q16572); ligand displacement, radioligand): 24.7 nM

CCCC[C@@H]1NC(=O)[C@H](Cc2ccc(O)cc2)NC(=O)[C@@H]2CCCN2C(=O)[C@H](CC(=O)O)NC(=O)[C@H](C)NC(=O)[C@H](Cc2ccccc2)NC(=O)[C@@H]2CSCCC(=O)N3CN(CN(C3)C(=O)CCSC[C@@H](C(=O)N[C@@H](C)C(N)=O)NC1=O)C(=O)CCSC[C@H](NC(C)=O)C(=O)N[C@@H](CC(C)(C)C)C(=O)N1CCC[C@H]1C(=O)N[C@@H](CCC(=O)O)C(=O)N[C@H](CCCCNC(=O)CCc1cn(CCOCCOCCOCCOCCOCCC(=O)N[C@H]3CSCCC(=O)N4CN5CN(C4)C(=O)CCSC[C@H](NC(=O)[C@@H](CCC(=O)O)NC(=O)[C@H](Cc4cccc6ccccc46)NC(=O)[C@@H]4CCCN4C3=O)C(=O)N[C@@H](CC(C)C)C(=O)N[C@@H](CCCCNC(=N)N)C(=O)N[C@@H](CC(=O)O)C(=O)N[C@@H](Cc3c[nH]c4ccccc34)C(=O)N[C@@H](CO)C(=O)N[C@@H]([C@@H](C)O)C(=O)N3CCC[C@H]3C(=O)N3C[C@H](O)C[C@H]3C(=O)N[C@@H](Cc3c[nH]c4ccccc34)C(=O)N[C@H](C(N)=O)CSCCC5=O)nn1)C(=O)N1CCC[C@H]1C(=O)N[C@@H](Cc1ccc(O)cc1)C(=O)N2
Kd (Nectin-4; binding, SPR): 4.2 nM

Cc1cc(F)ccc1NS(=O)(=O)c1ccc(-c2ccoc2)s1
IC50 (PFF0160c E182D; enzyme activity, inhibitor, absorbance): > 10000 nM

CCCC[C@@H]1NC(=O)[C@H](Cc2ccc(O)cc2)NC(=O)[C@@H]2CCCN2C(=O)[C@H](CC(=O)O)NC(=O)[C@H](C)NC(=O)[C@H](Cc2ccccc2)NC(=O)[C@@H]2CSCCC(=O)N3CN(CN(C3)C(=O)CCSCCC(=O)N[C@@H](CC(C)(C)C)C(=O)N3CCC[C@H]3C(=O)N[C@@H](CCC(=O)O)C(=O)N[C@H](CCCCNC(=O)CCc3cn(CCOCCOCCOCCOCCOCCC(=O)N[C@H]4CSCCC(=O)N5CN6CN(C5)C(=O)CCSC[C@H](NC(=O)[C@@H](CC(=O)O)NC(=O)[C@H](Cc5cccc7ccccc57)NC(=O)[C@@H]5CCCN5C4=O)C(=O)N[C@@H](CCSC)C(=O)N[C@@H](CCCCNC(=N)N)C(=O)N[C@@H](CC(=O)O)C(=O)N[C@@H](Cc4c[nH]c5ccccc45)C(=O)N[C@@H](CO)C(=O)N[C@@H]([C@@H](C)O)C(=O)N4CCC[C@H]4C(=O)N4C[C@H](O)C[C@H]4C(=O)N[C@@H](Cc4c[nH]c5ccccc45)C(=O)N[C@H](C(N)=O)CSCCC6=O)nn3)C(=O)N3CCC[C@H]3C(=O)N[C@@H](Cc3ccc(O)cc3)C(=O)N2)C(=O)CCSCCNC1=O
Kd (Nectin-4; binding, SPR): 1 nM

COc1cc2c(cc1OC)C(=O)C(CC1CCN(Cc3ccccc3)CC1)C2 (centres unmarked)
Ki (SIGMAR1; ligand displacement, radioligand): 19.1 nM
